A selection: hits, their analogues and other compounds. The true share with any hit is near 1.9%.
HEK293 NFkB inh = lowers PMA/ionomycin-induced NF-kB signal in HEK293 cells. HEK-293 NF-kB luciferase reporter, luminescence. inhibition, % at 3 µM. 0.21% of 62,000 active;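 active means inhibition above the mean of all tested compounds plus 3 SD, cut at about 40% in these data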
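System – HEK-293 cells with stable firefly luciferase reporter driven by four HIV NF-kB elements · Doses – one dose, 3 µM · Schedule – 1 h compound pre-incubation, 16 h PMA/ionomycin at 37 °C · Technique – luminescence from luciferase substrate reagent · Measure – percent inhibition normalized per plate to DMSO and reference-inhibitor controls · Replicates – tested once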
S1P1 ag pot = activates or potentiates agonism at human S1P1 receptor. S1P1 CRE-bla cells, forskolin, beta-lactamase FRET, potentiator mode; S1P1 agonist co-added at EC20, 2 nM; 100% = saturating reference agonist, 0% = basal. activation, % at 9.5 µM. 0.57% of 56,000 active;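 active means activation above a cutoff set at the mean activation of all tested compounds plus 3 SD, cut at about 54% in these data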;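 further: forskolin at 4 µM as EC80 and the EC20 agonist is SEW2871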
Target sequence (P21453 whole entry, looked up): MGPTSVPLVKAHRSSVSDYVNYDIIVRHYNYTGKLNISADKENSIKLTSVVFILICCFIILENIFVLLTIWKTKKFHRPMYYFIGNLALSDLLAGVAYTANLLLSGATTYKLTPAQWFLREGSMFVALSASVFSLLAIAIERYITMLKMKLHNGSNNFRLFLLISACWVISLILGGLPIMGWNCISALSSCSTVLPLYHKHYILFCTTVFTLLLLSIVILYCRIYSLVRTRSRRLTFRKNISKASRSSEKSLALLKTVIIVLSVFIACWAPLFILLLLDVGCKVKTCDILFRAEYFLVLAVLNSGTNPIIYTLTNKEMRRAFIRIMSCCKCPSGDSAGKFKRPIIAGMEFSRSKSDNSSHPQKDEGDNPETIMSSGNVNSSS
Jurkat tox 60K = cytotoxicity toward Jurkat cells; 1.2% of 56,000 active; inhibition, % at 4 µM; Jurkat E6.1 viability, ATP luminescence, 48 h; AID 463;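 active means inhibition above the mean inhibition of all tested compounds plus 3 SD, cut at about 28% in these data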
SK-BR-3 tox 24h = SK-BR-3 proliferation inhibitors; SK-BR-3 viability, CellTiter-Glo ATP luminescence, 24 h; hits give low values; viability, % at 10 µM; 0.47% of 41,000 active;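 active means viability at or below the median of all test compounds minus 3 SD, in both replicates if run twice, cut at about 45% in these data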
Of the large screens only hits and unclear results are named; the others gave an inactive call.

O=C(Nc1ccc2c(c1)OCCO2)C1CCCN(S(=O)(=O)c2cnc[nH]2)C1 (stereo not drawn)	none (no result: SK-BR-3 tox 24h)
COc1ccc(CCNC(=O)CN2CCN(c3cccc(Cl)c3)CC2)cc1OC	none (no result: SK-BR-3 tox 24h)
N#Cc1c(NC(=O)CSc2ncn[nH]2)sc2c1CCCCC2	HEK293 NFkB inh 54 (no result: S1P1 ag pot)
CN(C)c1ccc2c(c1)OC(N)=C(C#N)C2c1cccc(F)c1 (stereo not drawn)	HEK293 NFkB inh 44, Jurkat tox 60K 86 (no result: SK-BR-3 tox 24h)
Cc1cccc(N2CCN(C(=O)CS(=O)(=O)Cc3nc(-c4ccccc4F)oc3C)CC2C)c1 (stereo not drawn)	none (no result: SK-BR-3 tox 24h)
Oc1c(C=Nc2cccnc2)sc2ccccc12	none (no result: HEK293 NFkB inh, Jurkat tox 60K)
CCOc1ccc(C(=O)Nc2ccc(Cl)cn2)cc1Cl	S1P1 ag pot 73
Cn1c2ccccc2c2cnn(CC(=O)N3CCN(c4ncccn4)CC3)c(=O)c21	none (no result: SK-BR-3 tox 24h)
COc1cc(C(Nc2ccccn2)c2ccc3ccc(C)nc3c2O)cc(OC)c1O (stereo not drawn)	Jurkat tox 60K 70.9
N=c1c2c(n(Cc3ccc(Cl)cc3)c3c1CCC3)CCC2	Jurkat tox 60K 88
COc1ccc(-c2nc(-c3cccc(C(F)(F)F)c3)no2)cc1OC	S1P1 ag pot 75
O=C(NC1CCCCC1)N1CCC(c2nc(-c3ccc(S(=O)(=O)N4CCCC4)cc3)no2)CC1	none
CCCSc1nc(C)c(CC(=O)O)c(=O)[nH]1	none (no result: HEK293 NFkB inh, Jurkat tox 60K)
COc1ccccc1S(=O)(=O)Cc1ccc(C(=O)N2CCN(c3ccccc3)CC2)o1	none (no result: SK-BR-3 tox 24h)
CC(=O)Nc1ccc(S(=O)(=O)N2CCN(c3nc(NC4CCCC4)c4ccccc4n3)CC2)cc1	SK-BR-3 tox 24h 41
Cc1cc(NC(=O)CSc2nnc(C3CC3)n2C)no1	none
CCc1cc2c(=O)n(Cc3ccco3)c(SCc3c(C)noc3C)nc2s1	Jurkat tox 60K 88 (no result: SK-BR-3 tox 24h)
[O-][N+]1=c2ccc(Nc3ccccc3)cc2=NC12CCCCC2	none
CCOC(=O)C1CCCN(c2c(Nc3cccc(C)c3)c(=O)c2=O)C1 (stereo not drawn)	none (no result: SK-BR-3 tox 24h)
Oc1ccccc1-c1cc(-c2ccc3c(c2)OCCO3)n[nH]1	none (no result: S1P1 ag pot, Jurkat tox 60K)
Cc1ccc(S(=O)(=O)Cc2ccc(C(=O)N3CCN(c4cc(C)ccc4C)CC3)o2)cc1	none (no result: SK-BR-3 tox 24h)
COc1cccc(C2=CC(c3cccc(OC)c3OC)n3nnnc3N2)c1 (stereo not drawn)	Jurkat tox 60K 67.0
O=C(CSc1ncnc2c1oc1ccccc12)N1CCCc2ccccc21	S1P1 ag pot 64.9
Cc1cccc(Cn2c(=O)n(CCCC(=O)NCc3ccco3)c(=O)c3ccccc32)c1	Jurkat tox 60K 71
COc1cccc(C2C(C(N)=O)=C(C)Nc3nc(-c4ccccc4Cl)nn32)c1 (stereo not drawn)	none (no result: SK-BR-3 tox 24h)
Cn1c(=O)n(Cc2ccc(F)cc2)c(=O)c2c1nc1n2CCCN1C1CCCCC1	none
COc1ccc(-c2cc(C(F)(F)F)nc(SCCC(=O)Nc3cc(C)on3)n2)cc1	none
CC1CCCCC1NC(=O)c1cn(C)c2ccc(S(=O)(=O)N3CCCC3)cc2c1=O (stereo not drawn)	SK-BR-3 tox 24h 43.4
CC1=C(C)CS(=O)N(S(=O)(=O)c2ccc(Cl)cc2)C1 (stereo not drawn)	Jurkat tox 60K 69
O=C(Nc1ccc(O)cc1)c1ccc(C(=O)c2ccccc2)o1	none (no result: S1P1 ag pot)
CCN(CC)c1ccc2cc(NC(=O)CCC(=O)O)c(=O)oc2c1	HEK293 NFkB inh 53, S1P1 ag pot 58, SK-BR-3 tox 24h 43
COc1ccc(-c2nc(-c3ccccc3OC)no2)cc1OC	S1P1 ag pot 83
COc1cc(-c2nc(-c3cccc(C)c3)no2)cc(OC)c1OC	none
COC(=O)c1ccc(OCCn2cnc3ccccc3c2=O)cc1	none (no result: S1P1 ag pot)
Cc1ccsc1C(=O)Nc1nnc(-c2ccco2)o1	Jurkat tox 60K 89 (no result: SK-BR-3 tox 24h)
Cc1ccc(O)c(NC(=O)CCC2CCCCC2)c1	Jurkat tox 60K 39.4
N=c1sccn1CC(=O)Nc1ccccc1-c1ccccc1	SK-BR-3 tox 24h 32.9 (no result: S1P1 ag pot, Jurkat tox 60K)
Cc1cc(C)cc(NC2=NC3(CCCCC3)N=C(N)N2)c1	Jurkat tox 60K 66 (no result: SK-BR-3 tox 24h)
Cc1cnc(C(=O)Nc2cccc3cccnc23)cn1	Jurkat tox 60K 84.5
Cc1cccn2cc(-c3ccccc3)nc12	none
Fc1ccc2[nH]c3c(N4CCN(c5ccccc5)CC4)ncnc3c2c1	S1P1 ag pot 106 (no result: HEK293 NFkB inh, Jurkat tox 60K)
COc1ccccc1NC(=O)N(Cc1ccco1)Cc1cc2ccc(C)c(C)c2[nH]c1=O	Jurkat tox 60K 79.5
COc1ccccc1NC(=O)N(Cc1ccco1)Cc1cc2cc(C)cc(C)c2[nH]c1=O	none
CC(C)CC(C(=O)Nc1oc(-c2ccco2)c(-c2ccco2)c1C#N)N1C(=O)c2ccccc2C1=O (stereo not drawn)	none (no result: SK-BR-3 tox 24h)
Cc1nc(COC(=O)c2ccc(S(=O)(=O)N3CCCC3)cc2)cs1	none (no result: SK-BR-3 tox 24h)
Cn1c(C(=O)N2CCCc3ccccc32)cc2sccc21	S1P1 ag pot 86 (no result: SK-BR-3 tox 24h)
COC(=O)c1c(C)n(-c2ccc(OC)cc2)c2ccc(O)cc12	S1P1 ag pot 65.6
Cc1noc(C)c1CSc1cc(C)c2ccccc2n1	none (no result: SK-BR-3 tox 24h)
CCOCCCNC(=O)C(NC(=O)CC1NC(=O)NC1=O)c1ccc(Cl)cc1 (stereo not drawn)	SK-BR-3 tox 24h 43.9 (no result: S1P1 ag pot, Jurkat tox 60K)
COc1ccc(C(=O)c2ccc(N(C)C)cc2)c(OC)c1	Jurkat tox 60K 81.4
CN(C)c1ccccc1C(=O)c1ccccc1N(C)C	Jurkat tox 60K 88.2
[O-][n+]1onc2c1CCc1nnc(-c3ccccc3)cc1-2	none
Cc1ccc(-c2cc3c(nn2)-c2ccccc2C3=O)cc1	HEK293 NFkB inh 62 (no result: S1P1 ag pot)
CCCCOc1ncnc2c1[nH]c1ccc(F)cc12	S1P1 ag pot 116.1, Jurkat tox 60K 61.1
COc1ccccc1NC(=O)C1=C(C)NC2=C(C(=O)CCC2)C1c1ccc2c(c1)OCO2 (stereo not drawn)	none
Cc1cc(C)c2ccc(N)nc2c1O	Jurkat tox 60K 44.2
COc1ccc(Cl)cc1C(=O)Nc1nnn(C)n1	none
COc1ccc2[nH]c(=O)c(CN(CCN(C)C)C(=O)NCc3ccccc3)cc2c1	none (no result: S1P1 ag pot, Jurkat tox 60K, SK-BR-3 tox 24h)
COc1ccccc1N1CSC2=C(C#N)C(c3ccc(SC)cc3)CC(=O)N2C1 (stereo not drawn)	none (no result: SK-BR-3 tox 24h)
Cn1c(SCC(=O)Nc2ccc(N3CCOCC3)c(Cl)c2)nnc1-c1ccccc1	S1P1 ag pot 89.2
CCOc1ccc(-c2[nH]ncc2-c2ccc(OC)c(OC)c2)c(O)c1	Jurkat tox 60K 92
Cc1ccc(C)c(S(=O)(=O)N2CCN(CC(=O)NC(=O)NCc3ccccc3)CC2)c1	none (no result: SK-BR-3 tox 24h)
CCOC(=O)Cn1c2c(c(=N)c3ccccc31)CCC2	none
COc1cc(OC)cc(-c2nnc(SCC(=O)N(C(C)C)C(C)C)o2)c1	SK-BR-3 tox 24h 39
CCOC(=O)CC(Nc1nc(N2CCOCC2)nc(N2CCOCC2)n1)c1ccccc1Cl (stereo not drawn)	none
